The results in this text go back to the RNAGym collection of RNA variant scans (doi:10.1002/anie.201605470).

The chains are these.
B1: Osa-1-4 twister ribozyme (parent)
chain: CCGCCUAACACUGCCAAUGCCGGUCCCAAGCCCGGAUAAAAGUGGAGGGGGCGG

The series covers variants of B1. The series is described as follows: self-cleavage, relative activity (ratio to wild type); higher = more cleavage; co-transcriptional. In short, it runs like this:
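The 48 positions downstream of the cleavage site in a DNA template for a 54-nucleotide Oryza sativa twister ribozyme carried 97 % wild-type base and 1 % of each other base. After in vitro transcription (2 h, 37 °C) with co-transcriptional self-cleavage, the RNA was reverse-transcribed with a template-switching oligonucleotide, PCR-amplified and deep-sequenced. Relative activity is the fraction cleaved, judged by reads with or without upstream sequence and normalised to wild type.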
On to A38U C11G, for which the self-cleavage came to 0.59.

In the case of A38U C11A, the self-cleavage is 0.78.

As for A38U C11U, the self-cleavage came to 0.97.

With A39C A46G, the self-cleavage was 0.05.

For A39C A46U, the self-cleavage was determined as 0.07.

As for A39C A46C, the self-cleavage was 0.04.

In the case of A39C G47U, the self-cleavage was 0.1.

Regarding A39C G47A, the self-cleavage was determined as 0.08.

As to A39C G47C, the self-cleavage stood at 0.06.

In the case of A39C A40C, the self-cleavage worked out at 0.1.

For A39C A40G, the self-cleavage is 0.59.

For the variant A39C A40U, the self-cleavage was 0.85.

For the variant A39C C31A, the self-cleavage is 0.04.

Consider A39C C31U, for which the self-cleavage came to 0.53.

For A39C C31G, the self-cleavage is 0.08.

With A39C G54U, the self-cleavage was 0.65.

For A39C G54A, the self-cleavage was 0.62.

For A39C G54C, the self-cleavage came out at 0.6.

For the variant A39C G49U, the self-cleavage worked out at 0.06.

On to A39C G49A, for which the self-cleavage was determined as 0.07.

With A39C G49C, the self-cleavage was 0.06.

Regarding A39G A40U, the self-cleavage came out at 0.16.

On to A39G A40C, for which the self-cleavage is 0.05.

For the variant A39G A40G, the self-cleavage stood at 0.36.

As to A39G C14U, the self-cleavage came to 0.11.

For A39G C14G, the self-cleavage stood at 0.12.

In the case of A39G C14A, the self-cleavage came to 0.08.

Turning to A39C C11U, the self-cleavage was found to be 0.74.

As to A39C C11A, the self-cleavage stood at 0.26.

Turning to A39C C11G, the self-cleavage stood at 0.21.

A38U G47A: the self-cleavage was 0.18.

Regarding A38U G47C, the self-cleavage is 0.08.

Take A38U G47U: the self-cleavage was 0.19.

As for A39C U18A, the self-cleavage was found to be 0.93.

In the case of A39C U18C, the self-cleavage came to 0.96.

Consider A39C U18G, for which the self-cleavage worked out at 0.83.

For the variant A38G G53A, the self-cleavage was determined as 0.8.

For A38G G53U, the self-cleavage was 0.31.

For the variant A38G G53C, the self-cleavage worked out at 0.09.

A38U A41C: the self-cleavage came out at 0.89.

In the case of A38U A41G, the self-cleavage was 0.64.

A38U A41U: the self-cleavage was 0.98.

A38U C52A: the self-cleavage is 1.

Consider A38U C52G, for which the self-cleavage is 0.98.

Turning to A38U C52U, the self-cleavage turned out to be 1.01.

As to A39G C26A, the self-cleavage was determined as 0.06.

On to A39G C26U, for which the self-cleavage is 0.55.

On to A39G C26G, for which the self-cleavage was 0.25.

As to A38U C14A, the self-cleavage stood at 0.07.

In the case of A38U C14G, the self-cleavage is 0.11.

With A38U C14U, the self-cleavage worked out at 0.22.

For A38G U18G, the self-cleavage was 0.84.

With A38G U18C, the self-cleavage was 0.97.

Consider A38G U18A, for which the self-cleavage stood at 0.92.

Take A39C U12G: the self-cleavage is 0.11.

Consider A39C U12C, for which the self-cleavage was determined as 0.11.

Regarding A39C U12A, the self-cleavage was 0.44.

A38U G51A: the self-cleavage was determined as 0.63.

Regarding A38U G51C, the self-cleavage turned out to be 0.09.

Take A38U G51U: the self-cleavage is 0.32.

Take A39G A41C: the self-cleavage was 0.6.

On to A39G A41G, for which the self-cleavage turned out to be 0.46.

In the case of A39G A41U, the self-cleavage is 0.95.

A39C G35C: the self-cleavage stood at 0.14.

Consider A39C G35U, for which the self-cleavage was found to be 0.84.

For the variant A39C G35A, the self-cleavage was determined as 0.78.

For the variant A38U U24A, the self-cleavage was 0.14.

As to A38U U24C, the self-cleavage was found to be 0.25.

Take A38U U24G: the self-cleavage worked out at 0.03.

For the variant A38U C31A, the self-cleavage was 0.03.

For A38U C31G, the self-cleavage is 0.08.

For A38U C31U, the self-cleavage stood at 0.75.

A38U G48U: the self-cleavage came to 0.08.

For A38U G48A, the self-cleavage was 0.1.

For A38U G48C, the self-cleavage turned out to be 0.08.

As to A39C G34A, the self-cleavage amounted to 0.63.

With A39C G34C, the self-cleavage worked out at 0.2.

Take A39C G34U: the self-cleavage worked out at 0.42.

As for A39C G19A, the self-cleavage came to 0.28.

As for A39C G19C, the self-cleavage came out at 0.06.

Turning to A39C G19U, the self-cleavage stood at 0.11.

On to A38U G54A, for which the self-cleavage came out at 0.93.

With A38U G54U, the self-cleavage is 0.95.

For the variant A38U G54C, the self-cleavage is 0.89.

A38G G51C: the self-cleavage came to 0.11.

For A38G G51U, the self-cleavage is 0.36.

As for A38G G51A, the self-cleavage was 0.72.

A39C C14U: the self-cleavage was 0.11.

Regarding A39C C14A, the self-cleavage was 0.08.

Turning to A39C C14G, the self-cleavage was 0.05.

For the variant A38U G49U, the self-cleavage came to 0.09.

As for A38U G49C, the self-cleavage worked out at 0.05.

As for A38U G49A, the self-cleavage was found to be 0.12.

A39C G48U: the self-cleavage was 0.05.

For A39C G48C, the self-cleavage is 0.05.

In the case of A39C G48A, the self-cleavage was 0.06.

For the variant A39C U24C, the self-cleavage was 0.06.

Take A39C U24G: the self-cleavage was determined as 0.03.

With A39C U24A, the self-cleavage amounted to 0.05.

Consider A38G U24A, for which the self-cleavage was determined as 0.16.

Consider A38G U24C, for which the self-cleavage was found to be 0.32.

Consider A38G U24G, for which the self-cleavage amounted to 0.03.

As to A39C G42C, the self-cleavage came out at 0.09.

On to A39C G42U, for which the self-cleavage is 0.05.

Consider A39C G42A, for which the self-cleavage came to 0.1.

Regarding A38G U12C, the self-cleavage amounted to 0.42.

A38G U12A: the self-cleavage worked out at 0.88.

In the case of A38G U12G, the self-cleavage is 0.41.

A38U G22U: the self-cleavage came out at 0.89.

For A38U G22A, the self-cleavage came out at 1.

For the variant A38U G22C, the self-cleavage is 0.08.

Take A38G U37G: the self-cleavage was 1.

A38G U37C: the self-cleavage was found to be 1.05.

As for A38G U37A, the self-cleavage was determined as 1.

Take A39C C32U: the self-cleavage was 0.08.

Consider A39C C32G, for which the self-cleavage turned out to be 0.1.

For the variant A39C C32A, the self-cleavage was determined as 0.08.

For A38U G44C, the self-cleavage turned out to be 0.96.

Consider A38U G44A, for which the self-cleavage was 0.92.

Take A38U G44U: the self-cleavage was determined as 0.89.

As for A39C U43A, the self-cleavage was found to be 0.33.

As to A39C U43C, the self-cleavage worked out at 0.16.

Take A39C U43G: the self-cleavage was 0.16.

As to A38U G50U, the self-cleavage was 1.01.

For A38U G50C, the self-cleavage turned out to be 0.99.

In the case of A38U G50A, the self-cleavage amounted to 0.64.

On to A39G C21G, for which the self-cleavage amounted to 0.08.

A39G C21U: the self-cleavage stood at 1.01.

Regarding A39G C21A, the self-cleavage is 0.55.

In the case of A39G A8G, the self-cleavage was found to be 0.35.

Regarding A39G A8C, the self-cleavage is 0.08.

With A39G A8U, the self-cleavage came out at 0.17.

For A39G C15U, the self-cleavage was found to be 0.21.

Turning to A39G C15G, the self-cleavage is 0.31.

As to A39G C15A, the self-cleavage is 0.41.

For A39C G23U, the self-cleavage was 0.05.

Regarding A39C G23A, the self-cleavage came to 0.12.

For the variant A39C G23C, the self-cleavage was 0.04.

For the variant A39G C11U, the self-cleavage worked out at 0.93.

A39G C11G: the self-cleavage amounted to 0.51.

In the case of A39G C11A, the self-cleavage was determined as 0.62.

Consider A38U C26G, for which the self-cleavage was found to be 0.09.

In the case of A38U C26A, the self-cleavage is 0.04.

As for A38U C26U, the self-cleavage was found to be 0.92.

As for A38U C21U, the self-cleavage turned out to be 0.99.

In the case of A38U C21A, the self-cleavage was 0.53.

For the variant A38U C21G, the self-cleavage worked out at 0.06.

A38U U12G: the self-cleavage turned out to be 0.31.

For the variant A38U U12A, the self-cleavage amounted to 0.86.

As to A38U U12C, the self-cleavage is 0.4.

Consider A39G C27U, for which the self-cleavage stood at 0.11.

Consider A39G C27G, for which the self-cleavage stood at 0.07.

Take A39G C27A: the self-cleavage is 0.09.

As to A39C C25U, the self-cleavage was found to be 0.33.

Regarding A39C C25A, the self-cleavage stood at 0.06.

Turning to A39C C25G, the self-cleavage is 0.06.

With A38U C25G, the self-cleavage amounted to 0.09.

Consider A38U C25A, for which the self-cleavage came to 0.07.

A38U C25U: the self-cleavage stood at 0.9.

As for A38U C15U, the self-cleavage was 0.21.

Turning to A38U C15A, the self-cleavage was 0.23.

Turning to A38U C15G, the self-cleavage is 0.25.

A39C C9U: the self-cleavage came to 0.55.

Regarding A39C C9G, the self-cleavage was 0.34.

On to A39C C9A, for which the self-cleavage was determined as 0.28.

Consider A38U G35C, for which the self-cleavage amounted to 0.13.

For A38U G35U, the self-cleavage worked out at 0.89.
